The results in this text go back to ChEMBL document CHEMBL1955865, “Synthesis of novel spirooxindole derivatives by one pot multicomponent reaction and their antimicrobial activity” (2012).

Molecules are shown by their SMILES. Values after ≈ are worked out from the molar mass of the structure shown. Active and inactive are the calls of the source. The calls are words filed in the database; no cut-off is given here.

For orientation: MIC means the lowest concentration found to suppress growth.

In the first assay the test system is Botrytis cinerea. Kind of assay: Antifungal activity against Botrytis cinerea at 1000 ug/disc after 48 hrs by disc diffusion assay. The format is functional.
Conditions: not given
In short, it runs like this: (§1)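 Fungal disc diffusion with inoculum from SDA spores (filamentous) or SDB culture (yeast). Test cultures were swabbed on agar, and discs at 1000 µg/disc were left 30 min at room temperature, with a solvent negative control. Plates were incubated 48 h at 27 °C. Zone of inhibition was measured in mm, and the experiment was repeated twice.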
In general terms: A growth-free zone around the sample is the usual read-out of agar diffusion tests.
Turning to `CC(=O)N1CCN(c2ccc(OCC3COC(Cn4ccnc4)(c4ccc(Cl)cc4Cl)O3)cc2)CC1` (centres undefined) [KETOCONAZOLE], the “inhibition zone (IZ)” value was “inactive”.

In the next assay the test system is Candida albicans. Kind of assay: Antifungal activity against Candida albicans MTCC 227 after 48 to 72 hrs by twofold serial dilution method.
Conditions: not given
It counts as functional. In short, it runs like this:
(§2)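 Broth two-fold serial dilution, 1000 to 15.62 µg/ml, with compound dissolved in 2% DMSO, in 96-well plates. Filamentous fungal spores came from 10-day SDA slants at 28 °C, and yeast from SDB grown 48 h at 28 °C. Incubation was 48-72 h at 28 °C. MIC was the lowest concentration with no visible fungal growth.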
Consider `OC(Cn1cncn1)(Cn1cncn1)c1ccc(F)cc1F` [FLUCONAZOLE], for which the MIC is more than 100 µg/mL.

`CC(=O)N1CCN(c2ccc(OCC3COC(Cn4ccnc4)(c4ccc(Cl)cc4Cl)O3)cc2)CC1` (centres undefined) [KETOCONAZOLE] showed an MIC of 25 µg/mL (≈ 47 µM).

Test system in a further assay: not listed separately
Kind of assay: Antifungal activity against Malassezia pachydermatis after 48 to 72 hrs by twofold serial dilution method. It counts as functional.
Conditions: not given
In short, it runs like this: as §2
The molecule `OC(Cn1cncn1)(Cn1cncn1)c1ccc(F)cc1F` [FLUCONAZOLE] returned an MIC of 12.5 µg/mL (≈ 40.8 µM).

In the case of `CC(=O)N1CCN(c2ccc(OCC3COC(Cn4ccnc4)(c4ccc(Cl)cc4Cl)O3)cc2)CC1` (centres undefined) [KETOCONAZOLE], the lowest concentration to inhibit growth (MIC) was 15 µg/mL (≈ 28.2 µM).

Test system in a further assay: not listed separately
The assay is described as follows: Antifungal activity against Malassezia pachydermatis at 1000 ug/disc after 48 hrs by disc diffusion assay.
Conditions: not given
The format is functional. In short, it runs like this: as §1
In turn, `CC(=O)N1CCN(c2ccc(OCC3COC(Cn4ccnc4)(c4ccc(Cl)cc4Cl)O3)cc2)CC1` (centres undefined) [KETOCONAZOLE] had an inhibition zone (IZ) of 28 mm.

The next assay concerns Candida albicans. The assay is described as follows: Antifungal activity against Candida albicans MTCC 227 at 1000 ug/disc after 48 hrs by disc diffusion assay. It counts as functional. Conditions: MTCC 227, 48 h, read-out: IZ. In short, it runs like this:
as §1
Regarding `CC(=O)N1CCN(c2ccc(OCC3COC(Cn4ccnc4)(c4ccc(Cl)cc4Cl)O3)cc2)CC1` (centres undefined) [KETOCONAZOLE], the zone of inhibition at 1000 µg/disc worked out at 22 mm.

In the next assay the test system is Botrytis cinerea. Kind of assay: Antifungal activity against Botrytis cinerea after 48 to 72 hrs by twofold serial dilution method. The format is functional.
Conditions: not given
In short, it runs like this:
as §2
Consider `OC(Cn1cncn1)(Cn1cncn1)c1ccc(F)cc1F` [FLUCONAZOLE], for which the MIC entry is “inactive”.

As to `CC(=O)N1CCN(c2ccc(OCC3COC(Cn4ccnc4)(c4ccc(Cl)cc4Cl)O3)cc2)CC1` (centres undefined) [KETOCONAZOLE], the MIC came to 25 µg/mL (≈ 47 µM).
